Data from ChEMBL document CHEMBL3576820, “Discovery of benzimidazole oxazolidinediones as novel and selective nonsteroidal mineralocorticoid receptor antagonists” (ACS Med Chem Lett, 2015).
pIC50: −log10 of the molar value. Active and inactive are the calls of the source. The rule behind the calls is not given here.

Tests used:
Estrogen receptor beta = Estrogen receptor beta (Homo sapiens, UniProt Q92731); assay: Antagonist activity at human estrogen receptor beta assessed as inhibition of agonist-induced protein interaction with steroid receptor co-activator peptide by cell-based reporter gene assay
[1] = Fraction unbound in 10% rat plasma; type: ADME, cell-free; settings: 10% plasma
In short: (§1)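 Free fraction measured in the presence of 10% plasma (human or rat), taken as correlating with the free fraction in whole plasma.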

[2] = Oral bioavailability in Wistar han rat at 2 mg/kg; type: ADME, organism-based; settings: in vivo
In short: (§2)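 Wistar Han rats. IV dose 1 mg/kg in DMSO/PEG200/water (10:60:30), n=2. Oral dose 2 mg/kg in imwitor/tween (1:1) by gavage, n=3. Values are averages. Derived: F%, plasma clearance, Vdss, terminal half-life and oral AUC normalized to dose.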

Rattus norvegicus = assay: Dose normalized AUC in Wistar han rat at 2 mg/kg, po; type: ADME, organism-based; settings: in vivo; in short: as §2
[3] = biological target: T1, Estrogen receptor (Homo sapiens) (UniProt P03372); assay: Agonist activity at human estrogen receptor alpha by cell-based assay
T1 sequence (whole entry): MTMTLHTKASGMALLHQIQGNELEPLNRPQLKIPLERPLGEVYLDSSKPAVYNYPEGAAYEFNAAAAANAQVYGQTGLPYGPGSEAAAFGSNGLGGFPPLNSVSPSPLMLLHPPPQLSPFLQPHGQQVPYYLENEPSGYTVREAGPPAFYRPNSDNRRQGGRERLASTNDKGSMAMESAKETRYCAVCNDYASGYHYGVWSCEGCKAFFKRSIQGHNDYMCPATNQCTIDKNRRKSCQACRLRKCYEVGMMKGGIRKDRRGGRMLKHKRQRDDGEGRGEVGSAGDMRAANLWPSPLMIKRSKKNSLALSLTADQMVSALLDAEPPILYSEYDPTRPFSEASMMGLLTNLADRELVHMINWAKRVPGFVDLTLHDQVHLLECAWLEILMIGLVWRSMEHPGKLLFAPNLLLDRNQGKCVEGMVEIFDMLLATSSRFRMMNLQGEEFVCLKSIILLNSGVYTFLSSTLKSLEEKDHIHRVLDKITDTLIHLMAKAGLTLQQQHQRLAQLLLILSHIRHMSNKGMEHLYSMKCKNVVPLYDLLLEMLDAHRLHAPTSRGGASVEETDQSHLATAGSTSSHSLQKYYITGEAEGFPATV

[4] = biological target: T2, Progesterone receptor (Homo sapiens) (UniProt P06401); assay: Agonist activity at human progesterone receptor beta by cell-based assay
T2 sequence (whole entry): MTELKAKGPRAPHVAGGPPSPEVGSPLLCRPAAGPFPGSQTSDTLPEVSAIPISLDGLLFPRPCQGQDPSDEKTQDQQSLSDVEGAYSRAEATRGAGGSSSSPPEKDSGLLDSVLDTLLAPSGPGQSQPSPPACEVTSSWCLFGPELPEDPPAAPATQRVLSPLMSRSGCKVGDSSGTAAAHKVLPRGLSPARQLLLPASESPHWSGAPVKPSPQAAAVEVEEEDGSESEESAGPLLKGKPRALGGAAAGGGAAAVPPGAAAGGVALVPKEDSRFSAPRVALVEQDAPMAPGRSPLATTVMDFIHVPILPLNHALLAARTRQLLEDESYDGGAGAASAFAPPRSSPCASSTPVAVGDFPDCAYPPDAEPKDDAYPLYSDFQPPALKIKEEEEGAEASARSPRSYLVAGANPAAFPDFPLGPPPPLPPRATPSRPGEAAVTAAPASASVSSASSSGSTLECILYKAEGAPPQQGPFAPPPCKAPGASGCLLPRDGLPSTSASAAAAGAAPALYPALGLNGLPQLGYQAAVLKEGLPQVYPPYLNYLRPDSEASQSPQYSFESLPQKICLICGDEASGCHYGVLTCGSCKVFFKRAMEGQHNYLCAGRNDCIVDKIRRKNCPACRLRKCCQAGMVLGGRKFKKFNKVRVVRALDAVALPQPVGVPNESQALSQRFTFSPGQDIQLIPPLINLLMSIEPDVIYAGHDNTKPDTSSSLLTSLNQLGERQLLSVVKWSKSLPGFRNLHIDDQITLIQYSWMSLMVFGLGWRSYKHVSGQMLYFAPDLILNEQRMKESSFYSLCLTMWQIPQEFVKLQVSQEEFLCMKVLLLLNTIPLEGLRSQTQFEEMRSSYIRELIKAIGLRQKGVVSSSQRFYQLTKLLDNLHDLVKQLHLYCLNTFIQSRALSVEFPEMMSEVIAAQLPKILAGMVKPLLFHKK

[5] = Fraction unbound in 10% human plasma; type: ADME, cell-free; settings: 10% plasma; in short: as §1
Estrogen receptor = biological target: T3, Estrogen receptor (Homo sapiens, UniProt P03372); assay: Antagonist activity at human estrogen receptor alpha expressed in CHOK1 cells assessed as inhibition of beta-estradiol-induced protein interaction with steroid receptor co-activator peptide after overnight incubation by beta-galactosidase reporter gene assay; type: cell-based, CHO-K1
T3 sequence (P03372 whole entry): T1 sequence (whole entry)

Glucocorticoid receptor = biological target: T4, Glucocorticoid receptor (Homo sapiens, UniProt P04150); assay: Antagonist activity at human glucocorticoid receptor expressed in CHOK1 cells assessed as inhibition of dexamethasone-induced protein interaction with steroid receptor co-activator peptide after overnight incubation by beta-galactosidase reporter gene assay; type: cell-based, CHO-K1
T4 sequence (P04150 whole entry): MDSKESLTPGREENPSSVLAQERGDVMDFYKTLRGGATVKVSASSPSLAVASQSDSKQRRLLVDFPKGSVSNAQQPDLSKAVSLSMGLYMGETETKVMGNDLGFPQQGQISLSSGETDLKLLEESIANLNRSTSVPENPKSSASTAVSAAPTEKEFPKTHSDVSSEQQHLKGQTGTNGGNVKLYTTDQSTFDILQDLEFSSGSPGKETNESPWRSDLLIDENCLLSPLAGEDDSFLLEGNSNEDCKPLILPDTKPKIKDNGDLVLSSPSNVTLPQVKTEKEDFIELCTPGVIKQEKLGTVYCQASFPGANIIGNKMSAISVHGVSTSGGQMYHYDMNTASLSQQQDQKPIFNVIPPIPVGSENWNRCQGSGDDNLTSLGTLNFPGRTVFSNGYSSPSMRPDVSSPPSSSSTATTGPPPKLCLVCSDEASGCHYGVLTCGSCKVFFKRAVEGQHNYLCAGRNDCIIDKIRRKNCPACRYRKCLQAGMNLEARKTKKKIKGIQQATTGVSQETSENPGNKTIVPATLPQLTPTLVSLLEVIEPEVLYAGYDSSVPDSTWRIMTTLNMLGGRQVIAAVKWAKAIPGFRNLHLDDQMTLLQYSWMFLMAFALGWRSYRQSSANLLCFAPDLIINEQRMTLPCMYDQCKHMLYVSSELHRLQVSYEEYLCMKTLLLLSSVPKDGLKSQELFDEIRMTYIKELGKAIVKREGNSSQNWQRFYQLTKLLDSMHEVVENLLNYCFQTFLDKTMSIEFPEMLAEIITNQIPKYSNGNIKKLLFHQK

[6] = Terminal half life in Wistar han rat at 2 mg/kg, po and 1 mg/kg, iv; type: ADME, organism-based; settings: in vivo, read-out: beta t1/2 (converted); in short: as §2

Sequence of Estrogen receptor beta (Q92731 whole entry): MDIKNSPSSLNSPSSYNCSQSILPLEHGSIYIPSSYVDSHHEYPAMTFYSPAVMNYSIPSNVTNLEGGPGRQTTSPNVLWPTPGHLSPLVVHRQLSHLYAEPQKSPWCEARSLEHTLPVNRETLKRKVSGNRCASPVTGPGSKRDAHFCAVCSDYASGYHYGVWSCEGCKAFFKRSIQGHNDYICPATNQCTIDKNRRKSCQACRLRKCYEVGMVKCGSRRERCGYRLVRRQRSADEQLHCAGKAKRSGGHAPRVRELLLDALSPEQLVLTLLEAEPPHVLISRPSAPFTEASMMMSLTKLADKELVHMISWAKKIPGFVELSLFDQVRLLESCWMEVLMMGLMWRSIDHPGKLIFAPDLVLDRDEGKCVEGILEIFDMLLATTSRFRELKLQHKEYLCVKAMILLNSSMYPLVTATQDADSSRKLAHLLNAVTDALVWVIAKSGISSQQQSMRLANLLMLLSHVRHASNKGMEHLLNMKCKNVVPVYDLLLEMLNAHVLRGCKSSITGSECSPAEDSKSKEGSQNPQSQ

| SMILES | pIC50 (Estrogen receptor beta) | fraction unbound [1] | bioavailability [2] [%] | AUC/dose (Rattus norvegicus) [µM·kg·h/mg] | Activity [3] | Activity [4] | fraction unbound [5] | pIC50 (Estrogen receptor) | pIC50 (Glucocorticoid receptor) | half-life [6] [h] |
| --- | --- | --- | --- | --- | --- | --- | --- | --- | --- | --- |
| C[C@H](c1ccc(F)cc1)N1C(=O)O[C@](Cc2ccccc2)(c2nc3cc(Cl)ccc3[nH]2)C1=O | 5.62 | 0.01 | 15 | 0.11 | inactive | inactive | 0.002 | 5.48 | 5.42 | 1.5 |
| C[C@H](c1ccc(F)cc1)N1C(=O)O[C@](Cc2ccccc2)(c2nc3c(NS(C)(=O)=O)cccc3[nH]2)C1=O | 5.14 | 0.064 | 15 | 0.085 | inactive | inactive | 0.058 | < 4.70 | 4.77 | 1.2 |
| Cc1nocc1-c1ccc2[nH]c([C@@]3(Cc4ccccc4)OC(=O)N([C@H](C)c4ccc(F)cc4)C3=O)nc2c1 | 5.52 | – | 54 | 0.79 | inactive | inactive | – | 5.31 | 5.54 | 1.2 |
| C[C@H](c1ccc(F)cc1)N1C(=O)O[C@](Cc2ccccc2)(c2nc3cc(N4CCOCC4)ccc3[nH]2)C1=O | 5.28 | 0.065 | 44 | 0.07 | inactive | inactive | 0.093 | 5.21 | 5.31 | 0.69 |
| C[C@H](c1ccc(F)cc1)N1C(=O)O[C@](Cc2ccccc2)(c2nc3cc(NS(C)(=O)=O)ccc3[nH]2)C1=O | 4.92 | 0.064 | 6 | 0.067 | inactive | inactive | 0.034 | 4.77 | < 4.70 | 1.6 |
| C[C@H](c1ccc(F)cc1)N1C(=O)O[C@](Cc2ccccc2)(c2nc3cc(-c4cc[nH]n4)ccc3[nH]2)C1=O | 5.59 | 0.017 | 27 | 0.49 | inactive | inactive | 0.04 | 5.20 | 5.52 | 1.8 |

Other lines, results leading:

| pIC50 (Estrogen receptor beta) | fraction unbound [1] | bioavailability [2] [%] | AUC/dose (Rattus norvegicus) [µM·kg·h/mg] | Activity [3] | Activity [4] | fraction unbound [5] | pIC50 (Estrogen receptor) | pIC50 (Glucocorticoid receptor) | half-life [6] [h] | SMILES |
| --- | --- | --- | --- | --- | --- | --- | --- | --- | --- | --- |
| 5.57 | 0.008 | 11 | 0.046 | inactive | inactive | 0.002 | 5.10 | 5.51 | 0.94 | C[C@H](c1ccc(F)cc1)N1C(=O)O[C@](Cc2ccccc2)(c2nc3cc(-c4cccnc4)ccc3[nH]2)C1=O |
| 5.57 | 0.007 | 36 | 0.33 | inactive | inactive | 0.002 | 5.52 | 5.47 | 1.7 | C[C@H](c1ccc(F)cc1)N1C(=O)O[C@](Cc2ccccc2)(c2nc3cc(C(F)(F)F)ccc3[nH]2)C1=O |
